How the values were obtained:
Protease [1] = target: T1, Protease (Human immunodeficiency virus 1, UniProt Q9YQ12); test: Inhibition of HIV1 recombinant protease by fluorometric assay
Method in brief: (§1)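 HIV-1 protease was cloned and expressed heterologously in E. coli. K_i values were determined in a fluorometric assay.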

[2] = tested on: Human immunodeficiency virus 1; test: Antiviral activity against HIV1 3B bearing wild type protease infected in human MT4 cells assessed as inhibition of virus-induced cytopathic effect after 5 days by XTT assay; format: functional, organism-based; details: Human immunodeficiency virus 1, 3B, MT4, 120 h
Method in brief: (§2)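 MT-4 cells (2 ×10⁴ cells/well) got 5-fold serial compound dilutions together with 20–50 TCID of HIV IIIb. The virus was wild type, or an M46I/V82F/I84V mutant isolated after 20 passages of IIIb in MT4 cells under increasing ritonavir. Cell viability was read with XTT after five days. EC₅₀ came from dose–response curves of percent cytoprotection.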

[3] = tested on: Human immunodeficiency virus 1; test: Antiviral activity against HIV1 3B bearing protease with M46I, V82F and I84V mutation infected in human MT4 cells assessed as inhibition of virus-induced cytopathic effect after 5 days by XTT assay; format: functional, organism-based; details: Human immunodeficiency virus 1, 3B, MT4, 120 h
Method in brief: (§3)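 HIV IIIb resistant variant (M46I, V82F, I84V) obtained after 20 passages in MT4 cells under rising ritonavir. MT4 cells (2×10⁴/well) received 5-fold serial compound dilutions together with 20–50 TCID of wild-type or mutant IIIb. After 5 days, cytopathic effect was read as viability by XTT. EC50 was taken from dose-response curves of percent cytoprotection.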

[4] = tested on: Human immunodeficiency virus 1; test: Ratio of EC50 for HIV1 3B bearing protease with M46I, V82F and I84V mutation to EC50 for HIV1 3B bearing wild type protease; format: functional; method in brief: as §3
[5] = Apparent permeability across human Caco-2 cell membrane; format: ADME, cell-based
Protease [6] = target: T1, Protease; test: Inhibition of HIV1 protease; method in brief: as §1
[7] = tested on: Human immunodeficiency virus 1; test: Antiviral activity against HIV1; format: functional, organism-based; method in brief: as §2

T1 sequence (Q9YQ12 whole entry): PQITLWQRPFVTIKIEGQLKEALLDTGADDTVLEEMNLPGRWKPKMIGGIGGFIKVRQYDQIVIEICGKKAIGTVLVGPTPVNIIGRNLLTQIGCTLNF

| Compound | Ki (Protease [1]) [nM] | EC50 [2] [nM] | EC50 [3] [nM] | Ratio EC50 [4] | Papp [5] [×10⁻⁶ cm/s] | Ki (Protease [6]) [nM] | EC50 [7] [nM] |
| --- | --- | --- | --- | --- | --- | --- | --- |
| CNC(=O)[C@@H](NC(=O)[C@H](OCc1ccccc1)[C@H](O)[C@@H](O)[C@@H](OCc1ccccc1)C(=O)N[C@H]1c2ccccc2C[C@H]1O)C(C)C | 0.2 | 140 | 1200 | 9 | 1.4 | 0.2 | 140 |
| CNC(=O)[C@@H](NC(=O)[C@H](OCc1ccccc1)[C@H](O)[C@@H](O)[C@@H](OCc1ccccc1)C(=O)N[C@H]1c2ccccc2C[C@H]1O)C1COC1 | 10 | 5400 | > 10000 | > 1.6 |  |  |  |
| CNC(=O)[C@H](NC(=O)[C@H](OCc1ccccc1)[C@H](O)[C@@H](O)[C@@H](OCc1ccccc1)C(=O)N[C@H]1c2ccccc2C[C@H]1O)C1COC1 | 99 | > 10000 | > 10000 |  |  |  |  |
| CNC(=O)[C@@H](NC(=O)[C@H](OCc1ccccc1)[C@H](O)[C@@H](O)[C@@H](OCc1ccccc1)C(=O)N[C@H]1c2ccccc2C[C@H]1O)C(C)COC (single isomer, unassigned; 4d) | 18 | 3500 | > 10000 | > 2 |  |  |  |
| CC(C)[C@H](NC(=O)[C@H](OCc1ccccc1)[C@H](O)[C@@H](O)[C@@H](OCc1ccccc1)C(=O)N[C@H]1c2ccccc2C[C@H]1O)C(=O)NCCF | 1 | 170 | 440 | 3 | 1.6 |  |  |
| O=C(N[C@H]1c2ccccc2C[C@H]1O)[C@H](OCc1ccccc1)[C@H](O)[C@@H](O)[C@@H](OCc1ccccc1)C(=O)N[C@H]1c2ccccc2C[C@H]1O |  |  |  |  |  | 0.6 | 100 |
| CC(C)[C@H](NC(=O)[C@H](OCc1ccccc1)[C@H](O)[C@@H](O)[C@@H](OCc1ccccc1)C(=O)N[C@H]1c2ccccc2C[C@H]1O)C(=O)NCC(F)(F)F | 1.9 | 150 | 920 | 5 | 2.9 |  |  |
| COCCNC(=O)[C@@H](NC(=O)[C@H](OCc1ccccc1)[C@H](O)[C@@H](O)[C@@H](OCc1ccccc1)C(=O)N[C@H]1c2ccccc2C[C@H]1O)C(C)C | 2.3 | 250 | 1200 | 5 |  |  |  |
| CNC(=O)[C@@H](NC(=O)[C@H](OCc1ccccc1)[C@H](O)[C@@H](O)[C@@H](OCc1ccccc1)C(=O)N[C@H]1c2ccccc2C[C@H]1O)C(C)COC (single isomer, unassigned; 4e) | 0.7 | 330 | 1300 | 4 |  |  |  |
| CNC(=O)[C@H](CCOC)NC(=O)[C@H](OCc1ccccc1)[C@H](O)[C@@H](O)[C@@H](OCc1ccccc1)C(=O)N[C@H]1c2ccccc2C[C@H]1O | 10 | 1800 | 6900 | 3 |  |  |  |
